Measured values taken from article PMC3399519 (European Journal of Medicinal Chemistry, 2011).
“Also recorded” adds a separate entry of the source. Read-outs that look alike come from different tables or passages of the source.

Legend:
[1] = system: HAT activity in HeLa nuclear extracts (histone H4 acetylation); assay: ELISA acetyltransferase assay with HeLa nuclear extracts, histone H4 peptide; type: biochemical; conditions: for inhibition of cellular HAT activity (HeLa nuclear extracts): 200 µM compound, histone H4; for inhibition of HAT activity in HeLa nuclear extracts (in words): histone H4 acetylation
In short: (§1)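 HeLa nuclear extract (2.5 µg/mL final protein) acetylates biotinylated histone H3 (aa 1–21) or H4 (aa 2–24) peptide immobilised via streptavidin. Reaction runs 15 min, read by anti-acetyl-lysine ELISA. H3 tested at 50 µM against H4. Triplicates, scaled to no-inhibitor and no-enzyme controls.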

[2] = biological target: T1, Tip60 (Homo sapiens, UniProt Q92993); assay: Radioisotope-labeled histone acetyltransferase assay, Tip60; type: biochemical; conditions: for Tip60 inhibition (in words): 200 µM compound; for selectivity for Tip60 in comparison with PCAF and p300: recombinant enzyme inhibition assays
T1 sequence (Q92993 whole entry): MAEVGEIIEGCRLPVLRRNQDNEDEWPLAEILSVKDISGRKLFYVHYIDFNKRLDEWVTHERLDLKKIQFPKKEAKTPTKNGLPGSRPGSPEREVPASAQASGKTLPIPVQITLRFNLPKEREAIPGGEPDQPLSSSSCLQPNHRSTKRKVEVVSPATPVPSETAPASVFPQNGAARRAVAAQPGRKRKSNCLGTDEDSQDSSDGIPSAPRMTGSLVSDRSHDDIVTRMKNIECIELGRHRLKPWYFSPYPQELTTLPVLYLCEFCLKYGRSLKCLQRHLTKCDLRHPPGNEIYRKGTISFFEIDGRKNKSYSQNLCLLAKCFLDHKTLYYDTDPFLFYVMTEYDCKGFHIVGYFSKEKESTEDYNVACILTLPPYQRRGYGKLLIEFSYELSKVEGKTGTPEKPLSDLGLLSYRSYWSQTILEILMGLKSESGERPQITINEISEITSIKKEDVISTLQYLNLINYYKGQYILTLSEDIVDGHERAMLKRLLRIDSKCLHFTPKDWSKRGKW

[3] = system: PCAF; conditions: read-out: IC50 PCAF; estimated by Kundu et al. ref 7; cited from earlier work
[4] = system: p300; conditions: read-out: IC50 p300; Souto et al. ref 11; cited from earlier work
[5] = system: HAT activity in HeLa nuclear extracts (histone H3 acetylation); type: biochemical; conditions: 50 µM compound
In short: as §1

[6] = system: p300; conditions: read-out: IC50 p300; estimated by Kundu et al. ref 7; cited from earlier work
[7] = system: PCAF; conditions: read-out: IC50 PCAF; previous characterization with a different assay ref 12; cited from earlier work
[8] = system: HAT activity of nuclear extracts of brain tissue samples; type: biochemical, rats; conditions: 30 µM inhibitor, histone H3 as acetyl acceptor
In short: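 Nuclear extracts come from tissue of different brain regions, at 40 µg/mL protein, standardised by protein content. Biotinylated histone H3 peptide (aa 1–21) is streptavidin-immobilised as acceptor. Buffer: 50 mM HEPES pH 7.4 with Triton X-100, EDTA, BSA and DTT. Inhibitor at 30 µM, 15 min reaction, anti-acetyl-lysine ELISA. Triplicates for each of two animals, blanks subtracted.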

[9] = biological target: T2, human recombinant p300 HAT domain (Homo sapiens, UniProt Q09472); assay: Radioisotope-labeled histone acetyltransferase assay, p300; type: biochemical; conditions: 200 µM compound
T2 sequence (Q09472 1287-1663 limits assumed): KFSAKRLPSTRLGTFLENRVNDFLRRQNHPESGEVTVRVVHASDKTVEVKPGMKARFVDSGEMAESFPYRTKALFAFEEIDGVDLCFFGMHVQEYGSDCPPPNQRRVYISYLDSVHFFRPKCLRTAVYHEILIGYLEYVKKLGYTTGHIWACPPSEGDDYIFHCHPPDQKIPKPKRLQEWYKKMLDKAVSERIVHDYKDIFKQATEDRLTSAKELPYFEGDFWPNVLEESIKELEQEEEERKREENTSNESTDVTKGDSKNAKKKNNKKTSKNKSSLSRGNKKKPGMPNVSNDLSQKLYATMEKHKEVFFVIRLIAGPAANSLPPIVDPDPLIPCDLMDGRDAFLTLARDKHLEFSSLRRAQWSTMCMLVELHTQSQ

[10] = biological target: human recombinant PCAF HAT domain (Homo sapiens, UniProt Q92831); assay: Radioisotope-labeled histone acetyltransferase assay, PCAF; type: biochemical; conditions: 200 µM compound
human recombinant PCAF HAT domain, sequence (Q92831 493-658): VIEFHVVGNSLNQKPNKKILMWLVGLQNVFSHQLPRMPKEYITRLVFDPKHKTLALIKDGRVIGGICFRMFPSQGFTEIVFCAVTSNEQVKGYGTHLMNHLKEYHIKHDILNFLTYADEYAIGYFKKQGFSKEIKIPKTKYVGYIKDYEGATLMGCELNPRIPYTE

[11] = biological target: T1, Tip60; assay: Steady-state kinetic characterization of Tip60 inhibition; type: biochemical
[12] = system: HEP G2 cells; conditions: HEP G2 cells ref 12; cited from earlier work

For CC(C)CCCC(C)CCOc1ccc(CCc2cccc(O)c2C(=O)O)cc1 (stereo not shown) [6a], the “inhibition of cellular HAT activity (HeLa nuclear extracts)” value (shortened to “inhibition of cellular HAT activity”) [1] was over 50% and the “Tip60 inhibition (in words)” value [2] was “also inhibited the Tip60 HAT activity”.
With COCCOc1ccc(CCc2cccc(O)c2C(=O)O)cc1 [6b] the “inhibition of HAT activity in HeLa nuclear extracts (in words)” value (shortened to “inhibition of HAT activity … (in words)”) [1] was “strongly reduced HAT inhibitory potency; also recorded: poor inhibition” and the “Tip60 inhibition (in words)” value [2] was “very weakly inhibit; also recorded: very poor inhibitors”.
In the case of CCCCCOc1ccc(CCc2cccc(O)c2C(=O)O)cc1C(C)=O [6c], the “inhibition of cellular HAT activity” value [1] is reported as over 50% and the “Tip60 inhibition (in words)” value [2] is reported as “also inhibited the Tip60 HAT activity”.
For CCCCCOc1ccc(CCc2cccc(O)c2C(=O)O)cc1C(C)O (stereo not shown) [6d], the “potency on HeLa nuclear extracts compared to recombinant Tip60” value [1] was “more potent on HeLa nuclear extracts than for the recombinant Tip60” and the “Tip60 inhibition (in words)” value [2] was “very weakly inhibit”.
In the case of CCCCCCCOc1ccc(CCc2cccc(O)c2C(=O)O)cc1C(C)=O [6f], the “inhibition of cellular HAT activity” value [1] is reported as over 50% and the “Tip60 inhibition (in words)” value [2] is reported as “also inhibited the Tip60 HAT activity”.
For CCCCCc1cccc(O)c1C(=O)O [6h], the “inhibition of HAT activity … (in words)” value [1] was “strongly reduced HAT inhibitory potency; also recorded: poor inhibition” and the “Tip60 inhibition (in words)” value [2] was “very poor inhibitors”.
With CCCCCCCCCCCCCCCc1cccc(O)c1C(=O)O [16 (AA), 6-pentadecylsalicylic acid, reference compound] the “inhibition of cellular HAT activity” value [1] was over 50%, the “Tip60 inhibition (in words)” value [2] was “almost completely; also recorded: also inhibited the Tip60 HAT activity” and the inhibition at 200 µM ([2]; read-out: inhibition of Tip60 activity) was over 76%. For the same compound, the IC50 [3] was 5 µM, the IC50 [4] was 50 to 100 µM and the “inhibitory potency on histone H3 acetylation compared to histone H4 acetylation” value [5] was “almost equal potency for both histones”. The IC50 [6] was 8.5 µM and the IC50 [7] was about 1000 µM.
For CCCCCCCCCCCCCC#Cc1ccccc1C(=O)OC [compound 11], the “inhibition of cellular HAT activity” value [1] was over 50% and the “Tip60 inhibition (in words)” value [2] was “also inhibited the Tip60 HAT activity”.
For CCCCCCCCCCCCCCCc1ccccc1C(=O)O [compound 12], the “inhibition of cellular HAT activity” value [1] was over 50% and the “Tip60 inhibition (in words)” value [2] was “also inhibited the Tip60 HAT activity”.
With CCCCCCCc1ccc(CCc2cc(O)cc(O)c2C(=O)O)cc1 [compound 15] the “potency on HeLa nuclear extracts compared to recombinant Tip60” value [1] was “more potent on HeLa nuclear extracts than for the recombinant Tip60”.
With CCCCCCCCCCc1cccc(O)c1C(=O)O [compound 17] the “inhibition of cellular HAT activity” value [1] was over 50%, the “Tip60 inhibition (in words)” value [2] was “also inhibited the Tip60 HAT activity” and the “inhibitory potency on histone H3 acetylation compared to histone H4 acetylation” value [5] was “almost equal potency for both histones”.
For CCCCCCCCCCCCCCCc1cc(O)cc(O)c1C(=O)O [compound 18], the “inhibition of cellular HAT activity” value [1] was over 50%, the “Tip60 inhibition (in words)” value [2] was “also inhibited the Tip60 HAT activity” and the “selectivity for Tip60 in comparison with PCAF and p300” value (shortened to “selectivity for Tip60 in comparison”) [2] was “selective for Tip60”.
In the case of CCCCCCCCCCc1cc(O)cc(O)c1C(=O)O [compound 19], the “inhibition of cellular HAT activity” value [1] is reported as over 50%, the “Tip60 inhibition (in words)” value [2] is reported as “also inhibited the Tip60 HAT activity” and the “selectivity for Tip60 in comparison” value [2] is reported as “selective for Tip60”.
In the case of CCCCCCCc1ccc(CCc2cccc(O)c2C(=O)O)cc1 [compound 20], the “inhibition of cellular HAT activity” value [1] is reported as over 50%, the “inhibition of HAT activity of nuclear extracts of different brain regions” value [8] is reported as “equal potency to AA” and the “effect on p300 activity (in words)” value [9] is reported as “no inhibitory impact; also recorded: no observable inhibitory effect”. For the same compound, the “Tip60 inhibition (in words)” value [2] was “also inhibited the Tip60 HAT activity”, the inhibition at 200 µM ([2]; read-out: inhibition of Tip60 activity, 200 µM compound, 100 nM Tip60, 10 µM Ac-CoA, 100 µM H4-20) was over 76% and the “effect on PCAF activity (in words)” value [10] was “no inhibitory impact; also recorded: no observable inhibitory effect”. The “inhibition pattern with respect to Ac-CoA” value [11] was “essentially competitive with respect to Ac-CoA”.
With CCCCCOc1ccc(/C=C\c2cccc(O)c2C(=O)O)cc1 [compound 21] the “inhibition of cellular HAT activity” value [1] was over 50%, the “inhibition of HAT activity … (in words)” value [1] was “high inhibitory activity” and the “Tip60 inhibition (in words)” value [2] was “also inhibited the Tip60 HAT activity”. The “selectivity for Tip60 in comparison” value [2] was “selective for Tip60”, the “effect on PCAF activity (in words)” value [10] was “enhance the PCAF activity significantly” and the “inhibitory potency on histone H3 acetylation compared to histone H4 acetylation” value [5] was “opposite”. For the same compound, the “inhibition of histone acetylation in HEP G2 cells compared to 16 (AA)” value [12] was “more potent inhibitor of histone acetylation than 16 (AA)”.
With CCCCCOc1ccc(CCc2cccc(O)c2C(=O)O)cc1 [compound 24] the “inhibition of cellular HAT activity” value [1] was over 50%, the “Tip60 inhibition (in words)” value [2] was “also inhibited the Tip60 HAT activity” and the “effect on PCAF activity (in words)” value [10] was “enhance the PCAF activity significantly”. For the same compound, the “inhibitory potency on histone H3 acetylation compared to histone H4 acetylation” value [5] was “opposite”.
With CCCCCCCCCCCCCCOc1ccc(CCc2cccc(O)c2C(=O)O)cc1 [compound 25] the “inhibition of cellular HAT activity” value [1] was over 50%, the “Tip60 inhibition (in words)” value [2] was “only modest inhibitory activity; also recorded: also inhibited the Tip60 HAT activity” and the “inhibitory potency on histone H3 acetylation compared to histone H4 acetylation” value [5] was “opposite”.
